Laboratory results reported in ChEMBL document CHEMBL1157584, “Discovery of 4-amino-1-(7H-pyrrolo[2,3-d]pyrimidin-4-yl)piperidine-4-carboxamides as selective, orally active inhibitors of protein kinase B (Akt)” (J Med Chem, 2010).
Converted amounts (≈) assume the structure as drawn.

Key:
[1] = test system: Mus musculus; test: Half life in mouse at 10 mg/kg, iv; type: ADME, organism-based; set-up: dose 10 mg/kg, route intravenous; conditions: in vivo
[2] = test system: Mus musculus; test: Volume of distribution at steady state in mouse at 10 mg/kg, iv; type: ADME, organism-based; set-up: dose 10 mg/kg, route intravenous; conditions: in vivo
Summary of the method: (§1)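 Mice received a single iv dose, and plasma drug levels were followed over time. Pharmacokinetic parameters, including Vss in L, were fitted to model 201 with default settings.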

[3] = test system: Mus musculus; test: Plasma clearance in mouse at 10 mg/kg, iv; type: ADME, organism-based; set-up: dose 10 mg/kg, route intravenous; conditions: in vivo
[4] = Oral bioavailability in mouse at 10 mg/kg; type: ADME, organism-based; conditions: in vivo
[5] = test system: Mus musculus; test: Plasma clearance in mouse at 25 mg/kg, iv; type: ADME, organism-based; set-up: dose 25 mg/kg, route intravenous; conditions: in vivo
[6] = Solubility in aqueous buffer at pH 6.5; type: physicochemical
[7] = Solubility in aqueous buffer at pH 7.0; type: physicochemical
[8] = test system: Mus musculus; test: Half life in mouse at 5 mg/kg, iv; type: ADME, organism-based; set-up: dose 5 mg/kg, route intravenous; conditions: in vivo
[9] = test system: Mus musculus; test: Volume of distribution at steady state in mouse at 5 mg/kg, iv; type: ADME, organism-based; set-up: dose 5 mg/kg, route intravenous; conditions: in vivo; summary of the method: as §1
[10] = test system: Mus musculus; test: Plasma clearance in mouse at 5 mg/kg, iv; type: ADME, organism-based; set-up: dose 5 mg/kg, route intravenous; conditions: in vivo
[11] = Oral bioavailability in mouse at 5 mg/kg; type: ADME, organism-based; conditions: in vivo
[12] = Plasma concentration in CrTac:Ncr-Fox1 (nu) athymic mouse bearing human U87MG cells at 200 mg/kg, po single dose after 4 hrs; type: ADME, organism-based, U-87MG ATCC; set-up: dose 200 mg/kg, route oral
Summary of the method: (§2)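 U87MG xenograft-bearing athymic mice given a single oral dose of 200 mg/kg. Compound levels measured in plasma and tumor samples 4 h after dosing.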

[13] = Drug level in CrTac:Ncr-Fox1 (nu) athymic mouse tumor bearing human U87MG cells at 200 mg/kg, po single dose after 4 hrs; type: ADME, organism-based, Neoplasm, U-87MG ATCC; set-up: dose 200 mg/kg, route oral; conditions: read-out: Drug uptake; summary of the method: as §2

CC(C)(C)c1ccc(CC2(N)CCN(c3ncnc4[nH]ccc34)CC2)cc1
t1/2 [1]: 47.4 min | Vdss [2]: 0.27 L | CL [3]: 0.31 L/h | bioavailability [4]: < 1%

NC1(Cc2ccc(Cl)cc2)CCN(c2ncnc3[nH]ccc23)CC1
CL [5]: 0.33 L/h | solubility [6]: 0.26 mg/mL (≈ 761 µM) | solubility [7]: Insoluble

NC1(C(=O)NCc2ccc(Cl)cc2)CCN(c2ncnc3[nH]ccc23)CC1
t1/2 [8]: 54 min | Vdss [9]: 0.06 L | CL [10]: 0.08 L/h | bioavailability [11]: 58% | concentration at 4 h [12]: 20 µM | concentration at 4 h [13]: 43 µM
